Screens from PubChem BioAssay.
In the library only some 1.3% were active in any assay of this set; here they are far more common.
DDE Tn6 FP inh: disrupts Tn6 cyclic peptide binding to fibrin D-Dimer-E complex | P02675 | Fibrin DD(E) TRITC-Tn6 fluorescence polarization displacement | inhibition, % at 8.3 µM | actives 0.21% (n = 370,000) | AID 720509;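 active means inhibition above a per-campaign cutoff: mean of compounds within control limits plus 3 SD, cut at about 15% in these data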;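 further: 0% = median of all compound wells on the plate and 100% = blocking peptide control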
Target sequence (P02675 whole entry, looked up): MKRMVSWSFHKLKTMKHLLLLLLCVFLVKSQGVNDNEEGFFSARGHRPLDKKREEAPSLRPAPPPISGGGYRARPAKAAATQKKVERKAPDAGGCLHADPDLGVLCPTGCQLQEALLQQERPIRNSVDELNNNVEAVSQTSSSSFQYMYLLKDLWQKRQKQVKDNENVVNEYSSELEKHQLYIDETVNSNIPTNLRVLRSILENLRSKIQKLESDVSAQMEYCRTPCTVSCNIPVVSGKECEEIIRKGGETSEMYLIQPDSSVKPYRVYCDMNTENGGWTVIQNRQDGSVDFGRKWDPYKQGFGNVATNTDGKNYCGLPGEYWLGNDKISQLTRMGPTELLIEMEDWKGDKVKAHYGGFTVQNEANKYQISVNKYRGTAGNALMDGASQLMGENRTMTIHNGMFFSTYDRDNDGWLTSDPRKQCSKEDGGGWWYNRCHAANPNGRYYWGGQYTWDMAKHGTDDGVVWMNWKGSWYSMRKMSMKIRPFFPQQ
Tn7 DDE FP: DD(E)-Tn7 binding inhibition, primary FP screen; FP displacement of FITC-Tn7 peptide from fibrin DD(E); 0% = median of compound wells per plate; inhibition, % at 8.3 µM; P02675; AID 720508; actives 0.13% (n = 370,000);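 active means inhibition above the mean of compounds falling within the control limits plus 3 SD of them, cut at about 14% in these data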;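 further: 0% = plate median of compound wells and 100% = 10 µM Aha-Tn7 peptide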
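Test system: human clot-derived fibrin DD(E) complex / Quantity: 2 µM final DD(E) protein / Incubation: 10 min plus 3 h, room temperature / Measured by: fluorescence polarization / Benchmarks: high control of 10 µM Aha-Tn7 peptide / Replicates: singlicate testing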
CRFR2-BP antag: CRF-BP/CRF-R2 complex antagonism. inhibition, % at 11.8 µM. HEK293 CRF-R2/CRF-BP, CRF-induced calcium fluorescence. actives 0.59% (n = 350,000). AID 588475;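 active means inhibition of the ligand-induced calcium signal above about 50% at the single tested concentration, limit read from the data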
CRFBP-R2 agonist: CRF-BP/CRF-R2 complex agonism. HEK293 CRF-R2/CRF-BP, calcium dye fluorescence (FLIPR); percent of saturating CRF peptide response. activation, % at 13.2 µM. actives 0.46% (n = 350,000);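 active means activation of at least 50%, plus an integration ratio under a set limit after plate pattern correction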;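 further: plate controls were neutral control wells without compound for no effect and CRF at EC100 for full effect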
Active calls of the source: *; . = not tested or not shown.

SMILES | DDE Tn6 FP inh | Tn7 DDE FP | CRFR2-BP antag | CRFBP-R2 agonist
CCC1CCCCN1CC(=O)c1c(C)[nH]c2ccccc12 (stereo not given) | -1.1 | 2.2 | 47.7 | 106.6*
COC(=O)[C@@H]1N=C(c2ccc(OC)cc2)O[C@]12C(=O)N(Cc1cn(Cc3ccccc3)nn1)c1cccc(Cl)c12 | -0.6 | 4.7 | . | .
COC(=O)CSc1nnc(CSc2nc(C)cc(C)n2)n1Cc1ccco1 | 0.2 | -3.5 | 2.3 | -0.4
O=C(OC12CCCN(C1)/C(=C/c1ccccc1)C2)c1ccc(Cl)cc1 (stereo not given) | 3.3 | 3.0 | . | .
CCCCOC(=O)Oc1ccc2c(=O)c(Oc3cc(C)cc(C)c3)coc2c1 | 0.0 | -1.1 | 21.8 | 2.7
COC(=O)[C@@]12CCCCC3=C1N(CCC3)C(=O)[C@H]2CC(=O)N1CCC(c2ccccc2)CC1 | -0.3 | 4.8 | . | .
CC(C)(C)OC(=O)NCCc1ccccc1/C=C/S(=O)(=O)NC1CCCC1 | -2.5 | -4.8 | . | .
O=C(CN1CCN(C(=O)c2ccco2)CC1)Nc1c2c(nc3c1CCC3)CCCC2 | -1.5 | -5.6 | 71.7* | 1.9
C=CCOc1ccc(/C=C2\SC(=S)N(C(C(=O)O)c3ccccc3)C2=O)cc1 (stereo not given) | -1.1 | -9.8 | 55.1* | -3.5
CN(C)c1ncnc2c1NC1=C(S2)C(=NCCCC(=O)O)CC(C)(C)C1 | 0.4 | -2.2 | 51.9* | 3.8
CCOC(=O)CC[C@@H]1CC[C@]2(CCCN(C(=O)c3ccno3)C2)O1 | 1.8 | 0.6 | . | .
Cc1ccc(CN2C(=O)N/C(=C\c3ccc(N4CCOCC4)cc3)C2=O)cc1 | 1.6 | -4.4 | -5.0 | 3.8
Cc1cc(NC(=O)COC(=O)C(Cc2ccccc2)NC(=O)c2ccco2)no1 (stereo not given) | -6.4 | 8.0 | -66.1 | 152.6*
Cc1cc(NC(=O)c2ccccc2NS(=O)(=O)c2c(C)c(C)cc(C)c2C)no1 | -0.3 | 5.2 | -17.5 | 3.2
CN(N=Nc1cccc([N+](=O)[O-])c1)c1ccccc1 | 4.7 | 2.5 | -1.6 | 0.3
COc1cccc(-c2nnc(SCC(=O)Nc3cccc4ccccc34)n2Cc2ccco2)c1 | -8.6 | -3.5 | . | .
COc1cc(/C=C2\CCC(C)C3=C(c4cc(OC)c(OC)c(OC)c4)C(C#N)=C(N)OC32)cc(OC)c1OC (stereo not given) | -0.7 | -2.7 | -62.9 | 63.1*
COc1ccc(SCC(=O)Nc2ccccc2Cl)cc1 | -9.0 | 2.0 | 80.2* | -0.3
C1=C(c2ccc(-c3ccccc3)cc2)Nc2ncnn2C1c1ccco1 (stereo not given) | 5.0 | 0.0 | -177.1 | 208.3*
c1ccc(-c2sc3ccccc3c2-c2ccc(OCCN3CCCC3)cc2)cc1 | 1.2 | -4.4 | 0.0 | 4.6
CC(=O)N1c2ccc(S(=O)(=O)N(C)CC(=O)NC3CCCC3)cc2CC1C (stereo not given) | 6.8 | 3.4 | 62.8* | 2.3
Cc1ccccc1Cn1cc(CN2[C@H](C)COc3cc(Br)ccc3S2(=O)=O)nn1 | 7.5 | 0.7 | . | .
O=[N+]([O-])c1ncccc1OCCOc1ccc(Cl)cc1Cl | 5.3 | 5.0 | . | .
COc1ccc(NC(=O)Nc2ccc3c(c2)C(=O)N([C@H](C)CO)C[C@H](C)[C@@H](CN(C)S(=O)(=O)c2ccc(OC)cc2)O3)cc1 | 3.1 | 9.6 | 8.4 | -3.0
Cc1onc(-c2ccccc2)c1C(=O)NNC(=S)NC(=O)c1ccc2c(c1)OCO2 | 2.0 | 12.0 | -21.5 | 86.5*
SMILES | DDE Tn6 FP inh | Tn7 DDE FP | CRFR2-BP antag | CRFBP-R2 agonist
CN(C)c1ccc(/C(=N\O)c2ccccc2)cc1 | -1.0 | 5.4 | 60.6* | -0.4
C[C@H]1CCCN1c1cccc2c1S(=O)(=O)N1CC[C@@H](C1)O2 | -2.3 | -2.5 | . | .
O=c1c(/C=C(\O)c2ccc(F)cc2)nc2ccccc2n1-c1ccccc1 | 0.1 | -4.3 | -117.9 | 163.1*
Cc1nn(-c2cccc(Cl)c2)c2nc(C(F)(F)F)[nH]c(=O)c12 | 0.6 | 0.7 | 85.8* | 26.4
Cn1cc(S(=O)(=O)Nc2ccc(Br)cc2F)c(=O)n(C)c1=O | -2.4 | -5.8 | 71.2* | 4.0
Cc1csc(NC(=O)CSc2nnc(-c3ccncc3)o2)n1 | 16.6* | 1.9 | 6.6 | 0.3
C[C@H](CO)N1C[C@H](C)[C@@H](CN(C)C(=O)Nc2ccc(C(F)(F)F)cc2)Oc2ccc(NC(=O)Nc3ccc(C(F)(F)F)cc3)cc2C1=O | 30.6* | -0.5 | -3.0 | -0.2
O=C(C1CCN(c2cncnc2)CC1)N1CCOCC1 | 6.8 | -4.0 | . | .
CN(Cc1ccc(C(F)(F)F)cc1)C(=O)C1CCC(=O)N(C2CC2)C1 (stereo not given) | -1.4 | -7.8 | -2.9 | 1.1
O=C(NCCc1nc2ccccc2n1CCOc1cc(F)ccc1F)C1CCCCC1 | 1.6 | 2.4 | . | .
CCCC(C)C(=O)NC1CCCCN(C)C1=O (stereo not given) | 1.3 | -12.0 | . | .
C=CCN(CC#Cc1ccccc1)CC1CC1 | -1.2 | 5.8 | . | .
CCOC(=O)[C@]12CCCCC/C=C\1N(CCc1ccc(Cl)cc1)C(=O)[C@H]2CC(=O)NCCC(C)C | 2.6 | -3.6 | . | .
CC(NC(=O)c1ccccc1Cl)C(=O)O (stereo not given) | 5.3 | 2.1 | 0.9 | -0.2
Cc1c(/C=N/NC(=O)C(NC(=O)c2ccc3c(c2)OCO3)C(C)C)c2ccccc2n1C (stereo not given) | -2.1 | -10.3 | -186.0 | 96.4*
O=C(Oc1ccccc1)c1ccc(NC(=O)c2ccco2)cc1 | 6.1 | -2.5 | 78.6* | -3.2
Cc1ccc(NC(=O)Cn2c(=O)cnc3ccccc32)cc1S(=O)(=O)N1CCCCC1 | -2.5 | 1.8 | -0.4 | 0.3
Cc1cc(/C=C2/C(=N)N3C(=NC2=O)SN=C3S(C)(=O)=O)c(C)n1-c1ccccc1F | 2.6 | -7.0 | 27.4 | -0.8
O=C1CSC(=S)N1/N=C/c1cc(Br)c(O)c(Br)c1 | . | . | -219.1 | 184.9*
CCC(NC(=O)c1ccc2c(ccn2Cc2cccc(-c3ccccc3C(=O)O)c2)c1)c1ccccc1 (stereo not given) | -17.8 | -1.4 | . | .
N#C/C(=C/c1ccc(-c2ccc([N+](=O)[O-])cc2)o1)c1nnc(N2CCOCC2)n1-c1ccccc1 | 9.9 | 0.7 | -164.1 | 175.6*
COC(=O)C[C@H]1CC[C@H]2[C@@H](COc3ccc(NC(=O)Nc4ccccc4)cc3C(=O)N2C)O1 | 4.3 | -0.9 | . | .
O=c1[nH]c2ccccc2nc1/C=C(\O)c1cccs1 | -5.3 | -6.0 | -194.6 | 224.0*
CCc1ccc(OC2=NS(=O)(=O)c3ccccc32)cc1 | 6.2 | -2.7 | 0.8 | -0.1
COC(=O)c1cc(-c2ccc(C(C)=O)cc2)c(=O)n2c1CCC2 | 7.2 | -4.2 | . | .
O=C(O)c1ccccc1NS(=O)(=O)c1ccc2c(c1)OCCO2 | -3.4 | -0.5 | 56.6* | -1.3
C=CCN1C(=O)/C(=C2/Sc3ccc(OC)cc3N2CC)SC1=S | 0.8 | 5.4 | -39.0 | 68.3*
CC(NC(=O)COC(=O)C12CC3CC(CC(Br)(C3)C1)C2)c1ccccc1 (stereo not given) | -1.9 | 0.3 | 61.8* | 6.3
CCn1c(CSc2nnc3ccccn23)nc2cc(C(=O)O)ccc21 | 20.0* | -3.2 | 4.8 | 20.2
